# Measurements taken from article PMC7719388 (Clinical and Translational Science, 2020).
# “Also recorded” adds a separate entry of the source. Where two headings read alike, the source gives them in different places.
# Tests used:
# KCa2 channel [1] = assay: In vitro inhibition of KCa2 channels; assay type: biochemical; conditions: equivalent of 0.77 µM
# KCa2 channel [2] = conditions: cited from earlier work
# conscious pigs = conditions: ref unpublished data; cited from earlier work
# healthy male subjects [3] = assay: First-in-human single ascending dose study: safety and tolerability; assay type: in vivo
# Summary of the method: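 Six cohorts were randomized 6 active vs 2 placebo (5 vs 2 in cohort 1), with two sentinel subjects dosed 48 h ahead. Dosing was a 30-min IV infusion. Cohorts 1–3 used sterile water diluent and an 18G cannula. Cohorts 4–6 used 5% glucose at 1 mg/mL, a 16G cannula in the largest antecubital vein and a 5 mL 5% glucose flush. Monitoring covered AEs, physical examinations, vital signs, 24-h Holter and laboratory tests; discharge was at 7 days.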
# [4] = in man, assumed; cited from earlier work
# minipigs = conditions: high dose levels (equivalent to 27.3 mg/kg in man); cited from earlier work
# [5] = Pharmacokinetics after 30-minute intravenous infusion; assay type: in vivo, human
# Summary of the method: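 Healthy men received a 30-min IV infusion of test compound. Serum levels were measured by validated LC‑MS/MS (lower limit of quantification 5 ng/mL), with samples taken after each ECG extraction. Noncompartmental analysis was done per dose level. Values below the limit were set to zero before Tmax and treated as missing after Tmax.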
# healthy male subjects [6] = assay: Tremorography; assay type: in vivo, human; conditions: all dose levels
# Summary of the method: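 A three-axis accelerometer was taped to the dorsal mid third ray of the right hand. Subjects sat semirecumbent with the arm extended horizontally, hand dorsum up, at predefined pre- and post-dose times. Each axis was bandpass filtered at 1–20 Hz (zero-phase third-order Butterworth). Power spectral densities were combined by L1-norm, and the read-outs were peak frequency and its amplitude.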
# [7] = tested on: Kv11.1 (human ether‐à‐go‐go‐related gene) channel; conditions: read-out: IC50 for the Kv11.1 channel; in vitro; ref unpublished data; cited from earlier work
# healthy male subjects [8] = assay: 24-hour Holter ECG: QTcF, QT subintervals and concentration-effect analysis; assay type: in vivo, human; conditions: for ΔΔ Tp‐Tend / ΔΔJp‐Tpc / ΔΔQRS / ΔΔQTcF: model prediction at geometric mean Cmax
# Summary of the method: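 Healthy men aged 18–45 received a 30-min IV infusion of test compound or 0.9% NaCl placebo, randomized and double-blind. 12-lead Holter recording ran for 24 h from just before dosing. At set times subjects lay supine for at least 8 min, and triplicate ECGs were extracted from the last 3 min. A blinded operator used global median beat analysis. QT was Fridericia-corrected and split into QRS, Jp‑Tpc and Tp‑Tend. Placebo-corrected change from baseline was modelled linearly against concentration, with subject as a random effect, and predicted at geometric mean Cmax per dose.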
# [9] = in vitro, 30 µM (estimated concentration: 12,000 ng/mL); preclinical; cited from earlier work
# [10] = cited from earlier work
# [11] = 2 mg/kg, mean volume 15.0 mL, 6 subjects
# [12] = 2 mg/kg, mean volume 33.3 mL, 6 subjects
# [13] = 1.5 and 2 mg/kg, 3+3 subjects, changed formulation
# [14] = 3 and 4 mg/kg, 3+3 subjects, changed formulation
# [15] = 5 and 6 mg/kg, 3+3 subjects, changed formulation
smiles,measurement,setting,value
CN(CC#N)C(=O)C[C@H](Nc1nc2ccccc2[nH]1)c1cccc(C(F)(F)F)c1 [AP30663],"IC50 for the KCa2 channel, equivalent concentration",KCa2 channel [1],~ 300 ng/mL
same,inhibition of KCa2 channel subclasses,KCa2 channel [2],inhibits all three subclasses of KCa2 channels
same,IC50,"KCa2 channel [2]; read-out: IC50 for the KCa2 channel, preclinical, no reference given",770 nM
same,IC50,"KCa2 channel [2]; read-out: IC50 for the KCa2 channels, in vitro, ref unpublished data",~1000 nM
same,atrial refractoriness,conscious pigs,selectively increase atrial refractoriness; also recorded: increased atrial refractoriness
same,conversion of vernakalant‐resistant AF,conscious pigs,converted vernakalant‐resistant AF
same,effect on ventricular repolarization,conscious pigs,little or no effect
same,reinduction of AF,conscious pigs,prevented its reinduction
same,Number of AEs,"healthy male subjects [3]; 1 mg/kg, 5 subjects",1
same,Number of infusion site AEs,"healthy male subjects [3]; 1 mg/kg, 5 subjects",1
same,Severity of AEs,"healthy male subjects [3]; 1 mg/kg, 5 subjects",Mild
same,Number of subjects with AEs,"healthy male subjects [3]; 1 mg/kg, 5 subjects, AEs considered related",1 (20%)
same,Median duration of AEs,"healthy male subjects [3]; 1 mg/kg, 5 subjects, subject lost to follow-up, AE ongoing at day 7",>7 days ^a
same,Median duration of AEs,healthy male subjects [3]; [11],0.521 days
same,Number of AEs,healthy male subjects [3]; [11],4
same,Number of infusion site AEs,healthy male subjects [3]; [11],4
same,Number of subjects with AEs,healthy male subjects [3]; [11],4 (67%)
same,Severity of AEs,healthy male subjects [3]; [11],Mild
same,Median duration of AEs,healthy male subjects [3]; [12],32 days
same,Number of AEs,healthy male subjects [3]; [12],10
same,Number of infusion site AEs,healthy male subjects [3]; [12],10
same,Number of subjects with AEs,healthy male subjects [3]; [12],5 (83%)
same,Severity of AEs,healthy male subjects [3]; [12],Mild
same,Median duration of AEs,healthy male subjects [3]; [13],1.08 days
same,Number of AEs,healthy male subjects [3]; [13],3
same,Number of infusion site AEs,healthy male subjects [3]; [13],3
same,Number of subjects with AEs,healthy male subjects [3]; [13],1 (33%)
same,Severity of AEs,healthy male subjects [3]; [13],Mild
same,duration of hardening of the vein upon palpation until resolved,healthy male subjects [3]; 2 subjects in cohort 3,~4 months
same,Median duration of AEs,healthy male subjects [3]; [14],13 days
same,Number of AEs,healthy male subjects [3]; [14],2
same,Number of infusion site AEs,healthy male subjects [3]; [14],2
same,Number of subjects with AEs,healthy male subjects [3]; [14],1 (33%)
same,Severity of AEs,healthy male subjects [3]; [14],Mild
same,Median duration of AEs,healthy male subjects [3]; [15],22 days
same,Number of AEs,healthy male subjects [3]; [15],2
same,Number of infusion site AEs,healthy male subjects [3]; [15],2
same,Number of subjects with AEs,healthy male subjects [3]; [15],1 (33%)
same,Severity of AEs,healthy male subjects [3]; [15],Mild
same,central nervous system symptoms or signs,healthy male subjects [3]; all dose levels,no symptoms or signs of engagement of the central nervous system
same,serious AEs,healthy male subjects [3]; all dose levels,No serious AEs
same,number of AEs related to the administration site,healthy male subjects [3]; cohorts 1–3,15
same,subjects with AEs related to the administration site,"healthy male subjects [3]; cohorts 1–3, 10 of 17 subjects",59%
same,subjects with AEs related to the administration site,"healthy male subjects [3]; cohorts 4–6, 9 of 18 subjects",50%
same,number of AEs related to the administration site,"healthy male subjects [3]; cohorts 4–6, changed administration procedure",15
same,overall safety and tolerability,healthy male subjects [3]; doses up to 6 mg/kg,safe and systemically well‐tolerated; also recorded: safe and well‐tolerated systemically
same,time to full recovery of infusion site AEs,healthy male subjects [3]; in vivo,up to 110 days
same,related AEs that were related to the infusion site,"healthy male subjects [3]; mild, temporary",33 of 34
same,number of AEs considered related to AP30663 administration,healthy male subjects [3]; of 73 AEs in 30 of 47 subjects,34
same,free fraction,[4],6.4%
same,tremor,minipigs,induced tremor
same,Geometric mean Cmax of AP30663,"[5]; 1 mg/kg, 5 mg/mL",3398 ng/mL
same,Geometric mean Cmax of AP30663,"[5]; 1.5 mg/kg, 1 mg/mL",4428 ng/mL
same,Geometric mean Cmax of AP30663,"[5]; 2 mg/kg, 1 mg/mL",4644 ng/mL
same,Geometric mean Cmax of AP30663,"[5]; 2 mg/kg, 5 mg/mL",6609 ng/mL
same,Geometric mean Cmax of AP30663,"[5]; 2 mg/kg, 10 mg/mL",7154 ng/mL
same,Geometric mean Cmax of AP30663,"[5]; 3 mg/kg, 1 mg/mL",7950 ng/mL
same,Geometric mean Cmax of AP30663,"[5]; 4 mg/kg, 1 mg/mL",7994 ng/mL
same,Geometric mean Cmax of AP30663,"[5]; 5 mg/kg, 1 mg/mL",7941 ng/mL
same,observed maximum total plasma concentration,[5]; 6 mg/kg dose level,around 25.5 µM
same,Geometric mean Cmax of AP30663,"[5]; 6 mg/kg, 1 mg/mL",10245 ng/mL
same,dose proportionality of Cmax,[5]; 1-6 mg/kg,less than dose proportional increase
same,median Tmax,[5]; 30‐minute linear infusion,30 min
same,Volume of distribution,[5]; highest dose levels,98.4 L
same,clearance,[5]; lower dose levels,11.5 L/h
same,Volume of distribution,[5]; lowest dose,65.8 L
same,mean clearance,[5]; overall,12.5 ± 3.2 L/h
same,clearance,[5]; three highest dose levels,15.9 L/h
same,dose normalized Cmax and area under the curve (AUC),[5]; with increasing doses,decreased with increasing doses
same,tremorography mean amplitude,healthy male subjects [6],0.2 mG^2•Hz^‐1
same,tremorography recordings,healthy male subjects [6],normal and unchanged
same,IC50,[7],4000 nM
same,ΔΔ Tp‐Tend,"healthy male subjects [8]; 1 mg/kg, 5 mg/mL",1.9 ± 1.3 ms
same,ΔΔJp‐Tpc,"healthy male subjects [8]; 1 mg/kg, 5 mg/mL",6.2 ± 3.0 ms
same,ΔΔQRS,"healthy male subjects [8]; 1 mg/kg, 5 mg/mL",1.0 ± 1.0 ms
same,ΔΔQTcF,"healthy male subjects [8]; 1 mg/kg, 5 mg/mL, mean ± SD",10.5 ± 3.3 ms
same,ΔΔ Tp‐Tend,"healthy male subjects [8]; 1.5 mg/kg, 1 mg/mL",2.6 ± 1.4 ms
same,ΔΔJp‐Tpc,"healthy male subjects [8]; 1.5 mg/kg, 1 mg/mL",7.0 ± 3.0 ms
same,ΔΔQRS,"healthy male subjects [8]; 1.5 mg/kg, 1 mg/mL",0.9 ± 1.0 ms
same,ΔΔQTcF,"healthy male subjects [8]; 1.5 mg/kg, 1 mg/mL",11.8 ± 3.4 ms
same,ΔΔ Tp‐Tend,"healthy male subjects [8]; 2 mg/kg, 1 mg/mL",2.8 ± 1.4 ms
same,ΔΔJp‐Tpc,"healthy male subjects [8]; 2 mg/kg, 1 mg/mL",7.2 ± 3.0 ms
same,ΔΔQRS,"healthy male subjects [8]; 2 mg/kg, 1 mg/mL",0.9 ± 1.9 ms
same,ΔΔQTcF,"healthy male subjects [8]; 2 mg/kg, 1 mg/mL",12.0 ± 3.5 ms
same,ΔΔ Tp‐Tend,"healthy male subjects [8]; 2 mg/kg, 5 mg/mL",4.1 ± 1.7 ms
same,ΔΔJp‐Tpc,"healthy male subjects [8]; 2 mg/kg, 5 mg/mL",8.8 ± 3.3 ms
same,ΔΔQRS,"healthy male subjects [8]; 2 mg/kg, 5 mg/mL",0.6 ± 1.1 ms
same,ΔΔQTcF,"healthy male subjects [8]; 2 mg/kg, 5 mg/mL",14.4 ± 3.9 ms
same,ΔΔ Tp‐Tend,"healthy male subjects [8]; 2 mg/kg, 10 mg/mL",4.5 ± 1.8 ms
same,ΔΔJp‐Tpc,"healthy male subjects [8]; 2 mg/kg, 10 mg/mL",9.2 ± 3.3 ms
same,ΔΔQRS,"healthy male subjects [8]; 2 mg/kg, 10 mg/mL",0.5 ± 1.1 ms
same,ΔΔQTcF,"healthy male subjects [8]; 2 mg/kg, 10 mg/mL",15.1 ± 4.1 ms
same,ΔΔ Tp‐Tend,"healthy male subjects [8]; 3 mg/kg, 1 mg/mL",5.0 ± 1.9 ms
same,ΔΔJp‐Tpc,"healthy male subjects [8]; 3 mg/kg, 1 mg/mL",9.8 ± 3.5 ms
same,ΔΔQRS,"healthy male subjects [8]; 3 mg/kg, 1 mg/mL",0.4 ± 1.2 ms
same,ΔΔQTcF,"healthy male subjects [8]; 3 mg/kg, 1 mg/mL",16.0 ± 4.3 ms
same,ΔΔ Tp‐Tend,"healthy male subjects [8]; 4 mg/kg, 1 mg/mL",5.0 ± 1.9 ms
same,ΔΔJp‐Tpc,"healthy male subjects [8]; 4 mg/kg, 1 mg/mL",9.9 ± 3.5 ms
same,ΔΔQRS,"healthy male subjects [8]; 4 mg/kg, 1 mg/mL",0.4 ± 1.2 ms
same,ΔΔQTcF,"healthy male subjects [8]; 4 mg/kg, 1 mg/mL",16.1 ± 4.3 ms
same,ΔΔ Tp‐Tend,"healthy male subjects [8]; 5 mg/kg, 1 mg/mL",5.0 ± 1.9 ms
same,ΔΔJp‐Tpc,"healthy male subjects [8]; 5 mg/kg, 1 mg/mL",9.8 ± 3.5 ms
same,ΔΔQRS,"healthy male subjects [8]; 5 mg/kg, 1 mg/mL",0.4 ± 1.2 ms
same,ΔΔQTcF,"healthy male subjects [8]; 5 mg/kg, 1 mg/mL",16.0 ± 4.3 ms
same,ΔΔ Tp‐Tend,"healthy male subjects [8]; 6 mg/kg, 1 mg/mL",6.5 ± 2.3 ms
same,ΔΔJp‐Tpc,"healthy male subjects [8]; 6 mg/kg, 1 mg/mL",11.7 ± 3.9 ms
same,ΔΔQRS,"healthy male subjects [8]; 6 mg/kg, 1 mg/mL",0.1 ± 1.4 ms
same,effect on PR interval,healthy male subjects [8]; all dose levels,no effect
same,effect on P‐wave duration,healthy male subjects [8]; all dose levels,no effect
same,effect on QRS duration,healthy male subjects [8]; all dose levels,no effect
same,effect on QTcF interval and QT subintervals,healthy male subjects [8]; all dose levels,dose‐dependent transient effect
same,effect on RR interval,healthy male subjects [8]; all dose levels,no effect
same,subjects with QTcF interval exceeding 450 ms,healthy male subjects [8]; any dose level,no subject
same,subjects with QTcF interval prolongation of > 60 ms,healthy male subjects [8]; any dose level,no subject
same,slope of concentration-effect on Tp‐Tend interval (± standard error),"healthy male subjects [8]; prespecified linear model, P = 0.001",0.670 ± 0.221 ms/(ug/mL)
same,slope of concentration-effect on QTcF interval (± standard error),"healthy male subjects [8]; prespecified linear model, P = 0.003",1.201 ± 0.431 ms/(ug/mL)
same,slope of concentration-effect on Jp‐Tpc interval (± standard error),"healthy male subjects [8]; prespecified linear model, P = 0.007",0.799 ± 0.327 ms/(ug/mL)
same,slope of concentration-effect on QRS duration (± standard error),"healthy male subjects [8]; prespecified linear model, P = 0.870",−0.145 ± 0.129 ms/(ug/mL)
same,effect on the ventricular interval,[9],no effect
"CN(CCOc1ccc(NS(C)(=O)=O)cc1)CCc1ccc(NS(C)(=O)=O)cc1 [Dofetilide, dofetilide]",effect on Jp‐Tpc interval per concentration,[10],14.1 ms per ng/mL
same,effect on Tp‐Tend interval per concentration,[10],14.5 ms per ng/mL
